An excerpt weighted towards active compounds, which were near 4.1% of everything screened.
hERG protect: compounds protecting human hERG from proarrhythmic drug block | Q12809 | CHO-hERG, FluxOR thallium flux, dofetilide IC70 present | activation (rescue from dofetilide block), less the hit threshold, % at 10 µM | hit rate 0.51% among 310,000 | AID 1511;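 active means activation above the mean of controls blocked by dofetilide plus 5 SD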;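 further: thallium influx through hERG after potassium depolarization seen as dye fluorescence rise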
Target sequence (Q12809 whole entry, looked up): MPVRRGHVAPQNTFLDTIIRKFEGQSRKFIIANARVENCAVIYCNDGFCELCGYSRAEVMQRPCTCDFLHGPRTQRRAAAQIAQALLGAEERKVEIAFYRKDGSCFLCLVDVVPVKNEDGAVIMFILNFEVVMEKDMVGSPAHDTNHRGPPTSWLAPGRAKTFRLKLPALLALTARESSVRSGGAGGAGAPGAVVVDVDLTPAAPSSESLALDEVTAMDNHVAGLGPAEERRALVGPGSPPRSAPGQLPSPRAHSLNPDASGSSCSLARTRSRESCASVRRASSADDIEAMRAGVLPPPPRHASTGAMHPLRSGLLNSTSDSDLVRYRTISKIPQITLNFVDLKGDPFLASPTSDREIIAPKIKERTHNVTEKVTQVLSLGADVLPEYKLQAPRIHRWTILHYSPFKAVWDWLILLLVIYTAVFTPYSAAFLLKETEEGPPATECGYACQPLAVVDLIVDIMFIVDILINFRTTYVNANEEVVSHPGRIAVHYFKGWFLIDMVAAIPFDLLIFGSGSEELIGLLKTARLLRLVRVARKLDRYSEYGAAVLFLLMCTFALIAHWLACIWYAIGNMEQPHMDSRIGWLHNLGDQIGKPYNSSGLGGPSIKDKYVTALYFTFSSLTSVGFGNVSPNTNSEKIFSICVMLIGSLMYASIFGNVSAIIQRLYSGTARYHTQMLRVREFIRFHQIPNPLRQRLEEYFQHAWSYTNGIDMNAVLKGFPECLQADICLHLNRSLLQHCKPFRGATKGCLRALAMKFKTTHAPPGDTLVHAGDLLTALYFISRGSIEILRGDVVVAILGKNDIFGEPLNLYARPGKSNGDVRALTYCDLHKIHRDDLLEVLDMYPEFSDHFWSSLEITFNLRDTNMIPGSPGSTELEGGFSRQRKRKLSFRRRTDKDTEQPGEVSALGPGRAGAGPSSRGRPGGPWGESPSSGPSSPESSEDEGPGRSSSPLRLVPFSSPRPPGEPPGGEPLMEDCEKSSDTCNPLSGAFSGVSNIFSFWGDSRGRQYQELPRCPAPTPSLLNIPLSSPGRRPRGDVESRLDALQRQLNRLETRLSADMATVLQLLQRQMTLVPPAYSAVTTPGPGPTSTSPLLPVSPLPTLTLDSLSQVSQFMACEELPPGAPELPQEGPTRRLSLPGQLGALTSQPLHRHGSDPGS
KCC2 mod: modulates chloride dependent transport by human KCC2; KCC2 cells, thallium flux FluoZin-2 fluorescence; B-score of Tl+ flux slope (higher = more flux/activation; lower = inhibition) at 10 µM; hit rate 2.2% among 190,000; Q9H2X9; AID 1456;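 active means thallium flux slope and its plate-corrected score both differing from the plate sample mean at a set confidence after two filtering rounds, in either direction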;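 further: slope of fluorescence scaled to starting intensity during 10 to 20 s after thallium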
KCNK9 inh: human KCNK9 channel inhibition | hit rate 1.2% among 310,000 | Q9NPC2 | HEK293 KCNK9, FluxOR thallium flux fluorescence; active compounds read low | AID 488922 | B-score at 10 µM;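 active means ratio B-score over 3 SD below the library mean, with starting fluorescence within 5 SD of its mean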;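 further: negative B-score means less thallium flux so channel inhibition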
KCNQ1 block: human KCNQ1 channel inhibition. CHO-K1 KCNQ1, FluxOR thallium flux fluorescence; active compounds read high. B-score at 10 µM. hit rate 1.3% among 310,000. AID 2642;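 active means compounds whose thallium flux B-score, printed positive for inhibition, exceeds three library SD while starting fluorescence stays within three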;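 further: channel opened by potassium depolarization with thallium stimulus after 20 min compound exposure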
KCNK3 inh: human KCNK3 channel inhibition, primary screen. O14649. AID 602410. hit rate 0.84% among 340,000. CHO-KCNK3 thallium flux, FluxOR fluorescence; active compounds read low. B-score at 10 µM;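 active means B-score under library mean minus 4 SD, starting fluorescence ratio at most library mean plus 5 SD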;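 further: more negative B-score means stronger inhibition of thallium flux through KCNK3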
KCNQ1 pot: potentiates or activates the human KCNQ1 potassium channel | hit rate 0.35% among 310,000 | B-score at 10 µM | P51787 | CHO-K1 KCNQ1, thallium flux FluxOR fluorescence; active compounds read high;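 active means fluorescence ratio B-score, a plate-corrected score, at least three library SD, with initial intensity B-score within 5 SD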
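Assay system: CHO-K1 cells stably expressing KCNQ1; Medium: assay buffer with matched DMSO; Also added: K+/Tl+ depolarizing stimulus; Dosing: single dose; Timing: dye 90 min, compound 20 min, room temperature; Measured by: kinetic FluxOR thallium fluorescence, 10-s 1-Hz baseline, 110-s post-stimulus read; Read-out: peak-minus-minimum fluorescence over initial fluorescence, negative-control normalized, B-scored.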
KCC2 sec1: confirmation of human KCC2 transport modulators; normalised thallium flux (F/F0 slope) at 10 µM; shares compounds with KCC2 mod; HEK293-KCC2, thallium flux, FluoZin2 fluorescence; active compounds read high; AID 1713; hit rate 15% among 3,700;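 active means thallium flux slope above the same plate's solvent-only control mean plus 3 SD; inconclusive means the two replicate wells disagree; inactive means no significant difference from solvent-only control wells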
KCC2 bumet counter: bumetanide-insensitive thallium flux in KCC2 cells with ouabain, counter-screen; shares compounds with KCC2 mod; HEK293-KCC2 + bumetanide/ouabain, thallium flux FluoZin2; active compounds read high; normalized thallium flux at 10 µM; hit rate 49% among 3,700; AID 1714;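 active means thallium entry rate above the same plate's blocked-transporter control wells by more than 3 SD; inconclusive means the two repeat wells disagree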;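 further: raw slope of fluorescence over initial fluorescence between 10 and 20 s after thallium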
KCC2 secondary2: confirmation of human KCC2 transport modulators; shares compounds with KCC2 mod; HEK293-KCC2, thallium flux FluoZin2 fluorescence; actives lie on both sides; F/F0 rise rate, 10–20 s post-thallium; normalized thallium flux at 10 µM; hit rate 23% among 3,700;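 active means thallium flux slope more than 3 SD above or below the plate's solvent-only control mean, mostly below; inconclusive means the two repeat wells disagreed; inactive means no significant shift from solvent-only controls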
HEK counter1: parental HEK flux effect, counter-screen; thallium flux rate (normalised fluorescence) at 10 µM; shares compounds with KCC2 mod; HEK293 parental cells, thallium flux FluoZin2, ouabain; baseline-ratio fluorescence slope, 10–20 s after thallium; hit rate 46% among 3,700;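 active means thallium flux rate significantly above the same plate's solvent-only control wells, beyond their mean plus 3 SD; inconclusive means the two replicate wells gave conflicting results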
KCC2 retest ouab: KCC2 (human) modulation, ouabain retest | shares compounds with KCC2 mod | HEK293-KCC2, thallium flux FluoZin2 fluorescence; bidirectional: low = inhibitor, high = activator | raw Tl+ flux slope (below DMSO = inhibition, above = activation) at 10 µM | hit rate 48% among 3,700 | AID 1717;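 active means thallium flux slope beyond 3 SD from same-plate DMSO control mean in most replicates, usually higher, sometimes lower; inconclusive means repeat tests gave conflicting results; inactive means no significant difference from controls in most replicates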;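 further: slope of initial-normalized fluorescence between seconds 10 and 20 after thallium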
HEK counter2: acts in parental HEK cells, second KCC2 counter-screen; shares compounds with KCC2 mod; HEK293 parental, thallium flux FluoZin-2 fluorescence slope; thallium flux slope at 10 µM; hit rate 33% among 3,700;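 active means thallium flux slope above the same plate's solvent-control mean plus 3 SD in both duplicate wells; inconclusive means duplicate wells that disagreed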;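 further: run without ouabain in cells lacking the KCC2 cotransporter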
Each line names hits and unclear results; the compound was inactive in the other large screens (follow-up assays come after a bar, where shown).

COC(=O)c1sccc1NC(=S)NCc1ccc(Cl)cc1	hERG protect 14.3, KCC2 mod 160 | KCC2 sec1 0.07 | KCC2 bumet counter 0.164 | KCC2 secondary2 0.0576 | HEK counter1 inconclusive | KCC2 retest ouab 0.122 | HEK counter2 0.0576
CC/C(Cc1ccccc1)=N\NC(=O)c1cc([N+](=O)[O-])cc([N+](=O)[O-])c1	KCC2 mod 33 | KCC2 sec1 0.018 | KCC2 bumet counter 0.067 | KCC2 secondary2 inconclusive | HEK counter1 0.033 | KCC2 retest ouab 0.045 | HEK counter2 0.018
CCOc1ccc(CCNC(=O)C2CCCN(c3ncnc4c3nc3n4CCCCC3)C2)cc1 (configuration not stated)	none (no result: KCC2 mod)
COC(=O)c1sc(-c2ccc(Cl)cc2)cc1NC(=O)/C=C/C(=O)O	KCC2 mod -4.1 | KCC2 sec1 inactive | KCC2 bumet counter 0.008 | KCC2 secondary2 inactive | HEK counter1 inactive | KCC2 retest ouab 0.014 | HEK counter2 inactive
COc1cc(-c2nnc(SC/C=C/c3ccccc3)n2N)cc(OC)c1OC	KCC2 mod -6 | KCC2 sec1 inactive | KCC2 bumet counter inactive | KCC2 secondary2 inactive | HEK counter1 inactive | KCC2 retest ouab inactive | HEK counter2 inactive
O=S(Cc1ccc(Br)cc1)Cc1nnc(SCc2c(F)cccc2Cl)n1-c1ccccc1 (configuration not stated)	none
COc1ccc(Nc2cc(C)nc3ccccc23)cc1	none | KCC2 sec1 inactive | KCC2 bumet counter 0.008 | KCC2 secondary2 inactive | HEK counter1 inactive | KCC2 retest ouab inactive | HEK counter2 inactive
CCC1CCCCN1C(=S)NC(=O)c1cccs1 (configuration not stated)	hERG protect 5.3, KCC2 mod 62.7, KCNQ1 pot 8 | KCC2 sec1 0.0363 | KCC2 bumet counter 0.103 | KCC2 secondary2 0.0857 | HEK counter1 0.0882 | KCC2 retest ouab 0.0877 | HEK counter2 0.0872
CCOC(=O)c1c(-c2ccccc2)csc1NC(=O)/C(C#N)=C/c1ccc(OC)c(OC)c1	none
Cc1cc2c(cc1C)NC(c1nc3ccccc3[nH]1)C1=C(CC(C)(C)CC1=O)N2 (configuration not stated)	KCC2 mod -3.76 | KCC2 sec1 inactive | KCC2 bumet counter inactive | KCC2 secondary2 inactive | HEK counter1 inactive | KCC2 retest ouab inactive | HEK counter2 inactive
COc1cc(Cl)c(C)cc1NC(=O)COc1ccc(C)nc1[N+](=O)[O-]	none (no result: hERG protect, KCC2 mod, KCNK9 inh, KCNQ1 block, KCNQ1 pot)
CC(C)Oc1ccc(C(=O)Nc2cc(S(=O)(=O)N3CCOCC3)ccc2N2CCOCC2)cc1	none (no result: hERG protect, KCC2 mod, KCNK9 inh, KCNQ1 block, KCNQ1 pot)
Cc1cccc(-c2noc(CN(C(=O)c3ccc4c(c3)OCO4)C(C)C)n2)c1	none (no result: KCC2 mod)
COc1ccc(Cn2c(=O)sc3ccccc32)cc1	none (no result: KCC2 mod)
